core dimer inh: blocks dimerization of HCV core protein; TR-FRET GST/Flag-core106 dimerization, 1536-well; inhibition, % at 5 µM; hit rate 0.33% among 300,000; AID 1899;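 active = inhibition above the mean of all tested compounds plus 3 SD, set per screening campaign, cut at about 45% in these data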
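Assay system – GST-tagged and Flag-tagged HCV core protein residues 1-106 · Quantity – core106 proteins, GST 13.5 nM and Flag 17 nM · Benchmarks – unlabelled core106 and no-GST-core106 wells · Read-out basis – percent inhibition of core106 dimerization signal · Detection – time-resolved FRET, ex 340 nm, em 617 and 671 nm · Schedule – 4 h at 22.5 °C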
HCV NS3 hel inh: blocks Hepatitis C virus NS3 helicase unwinding; hit rate 0.56% among 290,000; inhibition, % at 10.9 µM; NS3 helicase DNA unwinding, Cy5 molecular beacon fluorescence; AID 1800;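 active = inhibition above the mean of all tested compounds plus 3 SD, set per campaign, cut at about 35% in these data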;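 note: 0% = DMSO wells and 100% = thioflavine S control wells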
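Assay system: hepatitis C virus NS3 helicase domain fragment enzyme. Also added: annealed dual-labelled DNA beacon duplex, ATP-started. Timing: 1 h reaction at 25 °C, ATP-initiated. Technique: Cy5 fluorescence at 0 and 60 min, beacon hairpin quenching. Evaluation: % inhibition of unwinding. Replication: one well per compound.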
eIF4H FP inh: inhibitors of RNA binding by human eIF4H; Q15056; eIF4H fluorescence polarization binding assay; inhibition, % at 35 µM; hit rate 0.94% among 290,000; AID 2012;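 note: calls also rest on retests at 20 µM and on dose response follow-up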
PABP FP inh: blocks human PABP binding to poly(A) RNA | AID 2014 | fluorescence polarization | inhibition, % at 35 µM | hit rate 1% among 290,000;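 note: calls also rest on retests at 20 µM and on dose response follow-up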
MLLE-PAM2 inh: inhibitors of microRNA-mediated deadenylation, human PABP1 MLLE binding. GST-MLLE / FITC-PAM2 fluorescence polarization. AID 588489. inhibition, % at 20 µM. P11940. hit rate 0.36% among 360,000; in the data active = inhibition above about 35%, passing the limit was not always enough;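 note: plate controls were DMSO wells with GST-MLLE for no effect and wells lacking GST-MLLE protein for full effect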
FID counter: fluorescent intercalator displacement, NS3 helicase counter-screen; hit rate 0.17% among 290,000; DNA fluorescent intercalator displacement, fluorescence; AID 1845; inhibition, % at 7.9 µM; in the data active = inhibition above about 37%;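 note: 0% = vehicle and 100% = reference compound; higher means more ethidium bromide displaced from hairpin DNA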
* hit, by the source's call; ? = inconclusive; . = not tested or not shown; + = active, no number. In the library only some 2% were active in any assay of this set; here they are far more common. Unless noted, the rule behind the calls is not given here.

SMILES	core dimer inh	HCV NS3 hel inh	eIF4H FP inh	PABP FP inh	MLLE-PAM2 inh	FID counter
CCn1cc(C(=O)NCCN(C)C)c(=O)c2cc(F)c(N3CCN(C)CC3)cc21	5	15	3	48	2	56*
CCN(CC)CCCN1C(=O)CSC1c1ccc([N+](=O)[O-])cc1 (stereo unspecified)	-6	2	-14	8	42*	8
COc1ccc2[nH]c(C)c(C(=O)CN3CCN(C/C=C/c4ccccc4)CC3)c2c1	-4	-79	3	-2	-1	39*
CCOc1ccc(CN(C(=O)c2cc(=O)c3cc(C)cc(C)c3o2)C2CCS(=O)(=O)C2)cc1 (stereo unspecified)	-12	1	.	.	-3	-39
Cc1coc2c1C(=O)C(=O)c1c-2ccc2c1CCCC2(C)C	3	32	64*	51*	11	-9
COc1cc(C2Nc3c(F)cccc3C3C=CCC32)cc(Br)c1OC (stereo unspecified)	46*	27	13	-8	-8	-2
COc1ccc(S(=O)(=O)N(C)C(C)CCc2ccco2)cc1 (stereo unspecified)	21	0	9	-2	2	-28
NC(=O)[C@H]1CC2(CC(c3cccc(NC(=O)CC(c4ccccc4)c4ccccc4)c3)=NO2)CN1C(=O)c1ccccc1C(=O)c1ccccc1 (stereo partly specified)	46*	.	-4	-4	-7	.
O=C(CSc1nc2ccccc2n1CCc1ccccc1)c1ccc(O)c(O)c1	.	16	90*	94*	-99	-12
C=CCn1c(=O)/c(=C/c2ccc(C)o2)s/c1=C(/C#N)C(=O)c1ccccc1	8	16	?	128*	-111	-5
Oc1ccccc1N=Cc1c(O)ccc2ccccc12	.	12	86	118*	-65	-2
C[n+]1ccc(C(=O)Nc2ccccc2Cl)cc1	-3	-3	10	83*	-109	-2
CCOc1ccc(-c2nn(-c3ccccc3)cc2/C=C2\SC(=S)N(C3CCS(=O)(=O)C3)C2=O)cc1 (stereo unspecified)	25	-2	?	?	60	1
COc1cccc(C(=O)NN2CC(O)=C(c3nc(C)cs3)C2=N)c1	-6	-4	0	-4	-2	5
CC1=C(C(=O)N(C(C)C)C(C)C)CC(CC(=O)NC2CCCC2)C(=O)N1Cc1ccc(C(C)(C)C)cc1 (stereo unspecified)	.	.	.	.	2	.
CCN(CC(=O)N1CCCC1)S(=O)(=O)c1ccc(Br)cc1	8	7	1	1	-9	-7
CN1C(=O)/C(=C\c2ccccc2F)Sc2ccc(C(=O)NC3CCN(Cc4ccccc4)CC3)cc21	-7	-40	-11	-10	10	15
CNC(=O)C[C@@H]1C(=O)N(c2ccc(OC)cc2)CC1(C)C	.	.	.	.	-14	.
Cc1cc(C)n2nc3nc(N4CCCCC4)nc(-c4ccco4)c3c2n1	23	.	72*	56*	3	.
NS(=O)(=O)c1ccc(NC(=O)COC(=O)c2ccc3c(c2)OCCO3)cc1	-1	-13	+	61*	21	1
Cc1ccc(-n2c(SCC(=O)NCc3ccco3)nc3sc4c(c3c2=O)CC(C)(C)SC4)cc1	68*	29	14	0	-15	-43
COc1ccc2[nH]c(=O)c(C(c3nnnn3CC3CCCO3)N3CCc4ccccc4C3)cc2c1 (stereo unspecified)	2	8	2	23	37	0
CCOC(=O)c1[nH]c2ccccc2c1NC(=S)Nc1cccc(C)c1C	-4	-3	-1	15	41*	-7
O=C(/C=C/c1ccc(OCCCF)cc1)Nc1ccnc(-c2ccncc2)n1	8	-8	-3	0	-9	-6
C=CCSc1nc(N2CCOCC2)c2c(c1C#N)CC(C)(C)N(C)C2	4	-16	50*	24*	-4	2
SMILES	core dimer inh	HCV NS3 hel inh	eIF4H FP inh	PABP FP inh	MLLE-PAM2 inh	FID counter
C/C=C\C(=O)Nc1cccc(C2=NOC3(C2)C[C@H](C(N)=O)N(C(=O)/C=C/CC)C3)c1 (stereo partly specified)	-4	.	-4	10	-17	.
CC(C)C(NC(=O)c1ccc(F)cc1)C(=O)NC1(C)CCS(=O)(=O)C1 (stereo unspecified)	.	.	.	.	3	.
CC1CCN(c2ccccc2NC(=S)NC(=O)C(C)(C)C)CC1	4	-1	-5	70	39*	-6
COc1cccc(/C=C2\SC(=O)N(CC(=O)NC3C=CS(=O)(=O)C3)C2=O)c1 (stereo unspecified)	-2	-1	10	2	41*	0
CCN(CC)C(=S)Nc1ccc(OC)cc1	2	-2	+	69*	-31	0
CC1=C(C(=O)OCCOC(C)C)C(c2cc3c(cc2Br)OCO3)C2=C(CCCC2=O)N1 (stereo unspecified)	3	-1	10	6	67*	-26
CCc1nc2ccc(C(=O)N3CCCC(C(N)=O)C3)cn2c1N(CCC(C)C)CCN(C)C (stereo unspecified)	.	.	.	.	-8	.
Oc1cccc2ccc[n+](CC(O)Cn3c4ccccc4c4ccccc43)c12 (stereo unspecified)	-10	-55	4	4	18	39*
COc1ccc(Br)cc1CN(C)C(=O)c1ccccc1SCC(=O)N1CCCC1	.	.	.	.	-3	.
CCOc1ccccc1/C=N/NC(=O)c1cccc(S(=O)(=O)N(CC)CC)c1	8	-9	6	78	11	-15
O=CN/C=C/c1cc(O)ccc1O	-7	16	94*	91*	33	-1
CC(C)CCCC(C)NC(=O)c1cc(S(=O)(=O)N2CCCCC2)ccc1N1CCOCC1 (stereo unspecified)	.	.	.	.	-11	.
CS(=O)(=O)N1CCN(c2ccc([N+](=O)[O-])c(NCc3ccc(Cl)cc3)c2)CC1	7	1	+	122*	-23	2
CNC(=S)SCCOc1ccccc1	0	1	-19	-1	36*	0
Cc1cc(OCC(O)CNC(C)c2ccccc2)ccc1C(C)C (stereo unspecified)	-16	-49	3	11	-2	41*
COc1cccc(CSc2nccn2C)c1	-6	1	-6	1	-25	0
Cc1ccc2sc(N(CCCN(C)C)C(=O)c3ccc(Br)s3)nc2c1C	6	-10	-8	-8	3	46*
CCc1cc2c(=O)nc3n(c2s1)Cc1ccccc1/C3=C(/O)c1ccc(F)cc1	30	17	71*	80*	12	-7
CC1(C)CC(=O)C/C(=N\NC(=O)Cc2ccccc2)C1	-7	0	+	93*	-4	-3
Cc1ccc(C(=O)C[n+]2cc(-c3ccc(C)cc3)n3c2CCCCC3)cc1	-5	-89	-3	2	2	39*
CN=c1scc(-c2ccccc2F)n1/N=C/c1ccc(O)c(O)c1O	.	23	79	13	2	-18
O=C(CN1CCOCC1)Nc1cc([N+](=O)[O-])ccc1Cl	0	0	+	66	10	0

Screening data as filed in PubChem.
